The entries come from a sample that favours hits as a whole.
HSF1 activator: increases HSF-1 driven luciferase reporter signal | NIH3T3-HGL HSF-1 luciferase reporter, MG132, 8 h; 100% = twice DMSO control signal | activation, % at 9 µM | 1.7% of 300,000 active | AID 504408;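 active = mean replicate activation of at least 50% with a set share of replicates each reaching 50%; inconclusive = only one of those two conditions met; inactive = mean below 50% and too few replicates reaching it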;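 also: 0% = median of the neutral control wells and 100% = twice that signal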
T cruzi repl: blocks replication of Trypanosoma cruzi. T. cruzi beta-gal in NIH3T3, luminescence, 90 h. inhibition, % (test concentration not listed). 1.4% of 300,000 active. AID 1885;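 active = mean inhibition across valid replicates above about 55%, limit read from the data; inconclusive = mean below that limit but half or more replicates reach it; inactive = mean below it, under half of replicates reach it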;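 also: signal also drops with host cell toxicity which is not excluded here; 0% = plate median of DMSO wells and 100% = zero luminescence signal; higher percent means less beta-gal luminescence so fewer parasites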
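assay system = mouse NIH/3T3 fibroblasts infected with β-gal-expressing T. cruzi Tulahuen C4 | input = 5,000 NIH/3T3 host cells per well | buffer or medium = DMEM plus 2% FBS | timing = 3 h host attachment, then at least 90 h co-culture | measured by = GalScreen luminescence, 60 min | evaluation = luminescence reflecting intracellular parasite burden, expressed as percent inhibition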
L major viab: Leishmania major promastigote growth inhibition. Leishmania major promastigotes, resazurin fluorescence viability. inhibition, % at 10 µM. 9% of 200,000 active. AID 1063; in the data active = inhibition above about 50%;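 also: promastigotes grown with compound for 44 hours at 28 °C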
Hsp70 activator: switches on Hsp70 transcription; HeLa Hsp70 promoter luciferase reporter, luminescence; scaled: vehicle 0, proteasome-inhibitor control 100%; activation, % at 10 µM; 0.04% of 200,000 active; AID 1203;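 active = activation above the mean across all tested compounds plus 3 SD, cutoff set per campaign, cut at about 5.5% in these data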;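 also: 100% = MG132 at 30 µM as the positive control and 0% = DMSO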
HSF1 inhib: HSF1 inhibition | 0.77% of 300,000 active | NIH3T3-HGL HSE-luciferase, MG132-induced, luminescence 8 h; hits give low values | activity change, negative = inhibition, % at 7.5 µM (by protocol);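 active = more than half of replicate wells show activity change below -50%, luminescence cut by over half; inconclusive = some wells, but at most half, below -50%; inactive = no replicate well below -50%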;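 also: luciferase reports HSF-1 transcriptional activity via heat shock element; 0% = median of DMSO wells and -100% = zero luminescence signal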
Active calls of the source: *.

What do the screens show for `COC(=O)c1sccc1NC(=O)Nc1ccc(OC)cc1`?
HSF1 activator: 24.2; T cruzi repl: -12.8; HSF1 inhib: 15.1

How did Cc1nn(-c2ccccc2)c(N2CCCC2)c1/C=N/O do in these assays?
HSF1 activator: -2.1; T cruzi repl: -34.0; L major viab: 72.3*; Hsp70 activator: -0.2; HSF1 inhib: -4.4

What do the screens show for `O=C1CN(C(=O)CNC(=O)c2cccc(Cl)c2)c2ccccc2N1`?
HSF1 activator: -0.5; T cruzi repl: 0.6; L major viab: 4.2; Hsp70 activator: -0.3; HSF1 inhib: -4.6

What do the screens show for `CC(=O)NCCc1nc2cc(NC(=O)COc3cccc(C)c3)ccc2n1C`?
HSF1 activator: -2.2; T cruzi repl: -18.8; HSF1 inhib: 4.2

What do the screens show for `Cc1ccc(S(=O)(=O)Nc2cccc(C(=O)NCc3ccccn3)c2)cc1F`?
HSF1 activator: -9.9; T cruzi repl: 2.8; HSF1 inhib: 0.6

Results for CC(=O)N/N=C(\C)C1COc2ccccc2O1 (centres undefined) ?
HSF1 activator: -11.5; T cruzi repl: 1.8; HSF1 inhib: 1.6

Results for CC1(C)OC(=O)C(=CNNc2c(Cl)cc(Cl)cc2Cl)C(=O)O1 ?
HSF1 activator: 8.2; T cruzi repl: 7.3; HSF1 inhib: 16.9

How did NS(=O)(=O)c1ccc(NC(=O)COC(=O)C2(c3ccccc3F)CCCC2)cc1 do in these assays?
HSF1 activator: -66.3; T cruzi repl: -4.3; L major viab: 3.7; Hsp70 activator: -0.4; HSF1 inhib: -57.2*

What do the screens show for `COC(=O)C1=C(C)N(CCCC(=O)O)C(=O)NC1c1ccccc1Cl` (centres undefined)?
HSF1 activator: -71.5; T cruzi repl: 2.4; HSF1 inhib: -64.3*

What do the screens show for `CCCCn1c(=O)[nH]c(=O)c2c1nc(-c1ccc(CC)c([N+](=O)[O-])c1)n2C`?
HSF1 activator: 9.9; T cruzi repl: 16.7; L major viab: 84.1*; Hsp70 activator: -0.2; HSF1 inhib: -2.6

How did O=C(Nc1ccncc1)c1cn(-c2ccccc2)nc1-c1cccs1 do in these assays?
HSF1 activator: 5.9; T cruzi repl: 51.6; L major viab: 94.8*; Hsp70 activator: 0.4; HSF1 inhib: 8.6

What do the screens show for `CCCCNC(=O)c1c(CSc2ccc(Cl)cc2)noc1C(=O)NCc1ccccc1`?
HSF1 activator: -2.0; T cruzi repl: 23.3; HSF1 inhib: 6.2

How did O=S(=O)(N/N=C\C=C\c1ccccc1)c1ccc(Cl)cc1 do in these assays?
HSF1 activator: -9.0; T cruzi repl: -6.3; L major viab: 92.2*; Hsp70 activator: -0.2; HSF1 inhib: -2.5

What do the screens show for `Cc1cc(C)cc(N(CC(=O)Nc2ccccc2)C2=NC3CS(=O)(=O)CC3S2)c1` (centres undefined)?
HSF1 activator: 35.7; T cruzi repl: 14.3; L major viab: 64.4*; Hsp70 activator: 0.0; HSF1 inhib: 18.8

What do the screens show for `CCc1ccccc1NC(=O)CCS(=O)(=O)c1ccc(OC)cc1`?
HSF1 activator: -84.1; T cruzi repl: -6.9; HSF1 inhib: -79.4*

How did Cc1cc2nc(-c3ccc(SCC(=O)N4CCOCC4)nc3)[nH]c2cc1C do in these assays?
HSF1 activator: 15.8; T cruzi repl: -10.4; L major viab: 60.2*; Hsp70 activator: 0.0; HSF1 inhib: 15.2

Results for OC(COc1c(F)cc(Br)cc1F)CN1CCOCC1 (centres undefined) ?
HSF1 activator: -5.3; T cruzi repl: -4.8; HSF1 inhib: 3.3

Results for CON(c1nc(N(C)C)nc(N(C)C)n1)S(=O)(=O)c1ccccc1Cl ?
HSF1 activator: -0.2; T cruzi repl: 5.5; L major viab: 64.6*; Hsp70 activator: 1.0; HSF1 inhib: 7.4

Results for COc1ccc(OC)c(S(=O)(=O)NCc2cn3c(C)csc3n2)c1 ?
HSF1 activator: -3.5; T cruzi repl: -10.9; L major viab: -7.0; Hsp70 activator: -0.1; HSF1 inhib: 4.8

How did COc1ccc(CC(C)Nc2cccc(SC)c2)cc1 (centres undefined) do in these assays?
HSF1 activator: -68.3; T cruzi repl: 9.5; HSF1 inhib: -58.9*

What do the screens show for `CC(=O)Nc1ccc(NC(=O)c2ccc(C3SCC(=O)N3CCc3ccccc3)cc2)cc1` (centres undefined)?
HSF1 activator: 14.1; T cruzi repl: 11.0; L major viab: 45.3; Hsp70 activator: -0.4; HSF1 inhib: 13.3

Results for COc1cc(N/N=C/c2ccccc2O)ncn1 ?
HSF1 activator: 65.2*; T cruzi repl: -6.8; L major viab: 82.4*; Hsp70 activator: 0.0; HSF1 inhib: 21.3

Results for CCOc1ccc(CN2CCN(C3CCSCC3)CC2CCO)cc1 (centres undefined) ?
HSF1 activator: -10.4; T cruzi repl: 18.1; L major viab: 73.2*; Hsp70 activator: 0.2; HSF1 inhib: -4.9

Results for OCC[C@@H]1C[C@H](O)[C@@H](O)[C@]2(OCc3ccccc32)O1 ?
HSF1 activator: 0.0; T cruzi repl: -2.8; HSF1 inhib: -4.4

How did CCC(CO)NCc1ccc(OCC(=O)Nc2cccc(C(F)(F)F)c2)c(OC)c1 (centres undefined) do in these assays?
T cruzi repl: -8.0; L major viab: 95.1*; Hsp70 activator: -0.5

What do the screens show for `COc1ccc(-c2cnnn2-c2ccc(NC(=O)c3ccc(S(=O)(=O)N4CCCCC4)cc3)cc2)cc1`?
HSF1 activator: 11.3; T cruzi repl: 1.3; L major viab: 98.8*; Hsp70 activator: -0.3; HSF1 inhib: -2.9

Results for O=C(/C=C/c1ccc(Cl)cc1Cl)Nc1cccc(S(=O)(=O)NC2=NCCCCC2)c1 ?
HSF1 activator: 47.6; T cruzi repl: -63.8; L major viab: 51.5*; Hsp70 activator: -0.2; HSF1 inhib: 26.5

How did CN(C)c1ccc(-c2n[nH]c(=S)n2-c2ccccc2)cc1 do in these assays?
HSF1 activator: -9.9; T cruzi repl: -2.9; L major viab: 17.9; Hsp70 activator: 0.0; HSF1 inhib: -7.4

How did CCN(CC)S(=O)(=O)c1cc(NC(=O)C(=O)c2c(-c3ccccc3)cc3ccccn23)ccc1C do in these assays?
HSF1 activator: 27.1; T cruzi repl: 33.6; L major viab: 90.9*; Hsp70 activator: -0.1; HSF1 inhib: 6.5

What do the screens show for `Cc1ccc(OC(=O)c2ccc([N+](=O)[O-])cc2Cl)cn1`?
HSF1 activator: -1.4; T cruzi repl: -16.8; HSF1 inhib: 6.1

How did O=C(Nc1nnc(-c2ccccc2)o1)c1cc(Cl)sc1Cl do in these assays?
HSF1 activator: 5.2; T cruzi repl: -7.2; L major viab: 1.5; Hsp70 activator: -0.1; HSF1 inhib: -4.7

Bioassay records from PubChem.
